Results: ChEMBL document CHEMBL1144642, “Antiproliferative activity of 2-alkyl-4-halopiperidines and 2-alkyl-4-halo-1,2,5,6-tetrahydropyridines in solid tumor cell lines” (2007)

Legend:
Format in all cases: functional
[1] = system: WiDr; experiment: Antiproliferative activity against human WiDr cells after 48 hrs by SRB assay
Procedure, shortened: (§1)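 NCI protocol, SRB read-out after 48 h continuous drug exposure. GI50, TGI and LC50 derived; 100 μM was the top concentration tested, with TGI and LC50 reported only when under 100 μM. GI50 values are means of two to four experiments ± standard deviation.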

[2] = system: SW1573; experiment: Antiproliferative activity against human SW1573 cells after 48 hrs by SRB assay; settings: SW1573, 48 h; procedure, shortened: as §1
[3] = system: A2780; experiment: Antiproliferative activity against human A2780 cells after 48 hrs by SRB assay; settings: A2780, 48 h; procedure, shortened: as §1
[4] = system: SW1573; experiment: Cell cycle arrest in human SW1573 cells assessed as accumulation at G2/M phase at 10 uM after 24 hrs relative to control
Procedure, shortened: (§2)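 Cells seeded at 0.7–1 × 10⁶ per well and left 24 h, then exposed 24 h to 10 or 20 μM beside untreated controls. Trypsinized, fixed in ice-cold 70% ethanol overnight at −20 °C, treated with RNAse and propidium iodide 30 min at 37 °C in the dark. DNA content read by flow cytometry (25,000 cells/sample); G2/M percentage compared with control.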

[5] = system: WiDr; experiment: Cell cycle arrest in human WiDr cells assessed as accumulation at G2/M phase at 20 uM after 24 hrs relative to control; procedure, shortened: as §2
[6] = system: SW1573; experiment: Cell cycle arrest in human SW1573 cells assessed as accumulation at G2/M phase at 20 uM after 24 hrs relative to control; procedure, shortened: as §2
[7] = system: WiDr; experiment: Cell cycle arrest in human WiDr cells assessed as accumulation at G2/M phase at 10 uM after 24 hrs relative to control; procedure, shortened: as §2

Row | Structure (SMILES) | GI50 [2] [µM] | GI50 [3] [µM] | GI50 [1] [µM] | also measured
1 | Cc1ccc(S(=O)(=O)N2CCC(Cl)=CC2c2ccccc2)cc1 (centres undefined) | 16 | 17 | 18 | LC50 (50% lethal concentration) [1]: 91 µM; TGI [1]: 77 µM; LC50 [2]: 87 µM; TGI [2]: 37 µM; LC50 (50% lethal concentration) [3]: 86 µM; TGI [3]: 42 µM
2 | Cc1ccc(S(=O)(=O)N2CC[C@@H](Br)C[C@@H]2C2CCCCC2)cc1 | 82 | > 100 | 14 | –
3 | Cc1ccc(S(=O)(=O)N2CC[C@@H](Br)C[C@@H]2c2ccccc2)cc1 | > 100 | > 100 | 36 | –
4 | Cc1ccc(S(=O)(=O)N2CC[C@@H](Br)C[C@@H]2Cc2ccccc2)cc1 | 73 | 63 | 37 | –
5 | Cc1ccc(S(=O)(=O)N2CC=C(Br)CC2)cc1 | > 100 | > 100 | > 100 | –
6 | Cc1ccc(S(=O)(=O)N2CCC(Br)=CC2C2CCCCC2)cc1 (centres undefined) | 65 | 44 | 18 | –
7 | Cc1ccc(S(=O)(=O)N2CCC(Br)CC2)cc1 | > 100 | > 100 | > 100 | –
8 | Cc1ccc(S(=O)(=O)N2CC[C@@H](Cl)C[C@@H]2c2ccccc2)cc1 | > 100 | > 100 | 37 | –
9 | CCCCCCC[C@H]1C[C@H](Cl)CCN1S(=O)(=O)c1ccc(C)cc1 | > 100 | > 100 | 54 | –
10 | Cc1ccc(S(=O)(=O)N2CCC(Cl)CC2)cc1 | > 100 | > 100 | > 100 | –
11 | CCCCCCC[C@H]1C[C@H](Br)CCN1S(=O)(=O)c1ccc(C)cc1 | > 100 | > 100 | > 100 | –
12 | Cc1ccc(S(=O)(=O)N2CC=C(Cl)CC2)cc1 | > 100 | > 100 | > 100 | –
13 | Cc1ccc(S(=O)(=O)N2CCC(Cl)=CC2Cc2ccccc2)cc1 (centres undefined) | 6.6 | 4.8 | 3.3 | LC50 (50% lethal concentration) [1]: 79 µM; TGI [1]: 14 µM; Activity [4]: 25%; Activity [5]: 81%; Activity [6]: 38%; Activity [7]: 53%

Second part, led by results:

Row | GI50 [2] [µM] | GI50 [3] [µM] | Structure (SMILES) | GI50 [1] [µM] | also measured
14 | 19 | 36 | Cc1ccc(S(=O)(=O)N2CC[C@@H](Cl)C[C@@H]2CC(C)C)cc1 | 22 | –
15 | 49 | 92 | CCCCCCCC1C=C(Cl)CCN1S(=O)(=O)c1ccc(C)cc1 (centres undefined) | 50 | –
16 | 62 | 39 | Cc1ccc(S(=O)(=O)N2CCC(Cl)=CC2C2CCCCC2)cc1 (centres undefined) | 24 | –
17 | 22 | 39 | Cc1ccc(S(=O)(=O)N2CC[C@@H](Br)C[C@@H]2CC(C)C)cc1 | 14 | –
18 | 26 | 36 | Cc1ccc(S(=O)(=O)N2CCC(Br)=CC2CC(C)C)cc1 (centres undefined) | 16 | –
19 | 54 | 49 | Cc1ccc(S(=O)(=O)N2CCC(Br)=CC2c2ccccc2)cc1 (centres undefined) | 29 | –
20 | 53 | 72 | Cc1ccc(S(=O)(=O)N2CC[C@@H](Cl)C[C@@H]2C2CCCCC2)cc1 | 15 | –
21 | 12 | 19 | Cc1ccc(S(=O)(=O)N2CC[C@@H](Cl)C[C@@H]2Cc2ccccc2)cc1 | 20 | TGI [2]: 66 µM; TGI [3]: 50 µM
22 | 21 | 27 | Cc1ccc(S(=O)(=O)N2CCC(Br)=CC2Cc2ccccc2)cc1 (centres undefined) | 24 | TGI [1]: 71 µM; TGI [2]: 78 µM; TGI [3]: 77 µM
23 | 49 | > 100 | CCCCCCCC1C=C(Br)CCN1S(=O)(=O)c1ccc(C)cc1 (centres undefined) | 40 | –
24 | 31 | 35 | Cc1ccc(S(=O)(=O)N2CCC(Cl)=CC2CC(C)C)cc1 (centres undefined) | 21 | –
